Measured values taken from article PMC7931646 (The Journal of Experimental Medicine, 2021).
≈ marks a conversion by molar mass, not a printed value. Where two headings read alike, the source gives them in different places.

Tests used:
[1] = test system: CSF Aβ42 and Aβ40; conditions: human, 200 mg, ref Soares et al., 2016, cited from earlier work
[2] = target: T1, CYP450 1A2 (Homo sapiens, UniProt P05177); test: CYP450 inhibition, recombinant isoform; assay type: in vitro ADME
T1 sequence (P05177 1-516): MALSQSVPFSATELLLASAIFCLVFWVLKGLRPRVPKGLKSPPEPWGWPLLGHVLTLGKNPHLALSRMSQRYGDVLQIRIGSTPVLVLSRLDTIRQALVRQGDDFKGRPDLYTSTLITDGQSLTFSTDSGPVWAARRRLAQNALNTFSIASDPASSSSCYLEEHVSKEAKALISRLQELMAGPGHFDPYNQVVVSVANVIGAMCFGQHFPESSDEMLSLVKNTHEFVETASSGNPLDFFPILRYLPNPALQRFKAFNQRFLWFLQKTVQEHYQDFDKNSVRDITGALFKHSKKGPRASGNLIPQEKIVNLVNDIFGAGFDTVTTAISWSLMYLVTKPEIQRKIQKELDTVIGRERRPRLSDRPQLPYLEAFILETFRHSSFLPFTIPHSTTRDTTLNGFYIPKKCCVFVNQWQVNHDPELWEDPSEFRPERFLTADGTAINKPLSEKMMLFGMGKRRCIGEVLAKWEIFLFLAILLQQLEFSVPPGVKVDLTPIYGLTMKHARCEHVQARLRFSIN
Outline: (§1)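 Recombinant human CYP450 isoforms were incubated with isoform-specific probe substrates; for CYP3A4 these were midazolam and testosterone. Inhibition was quantified by LC-MS/MS analysis of probe-substrate turnover.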

[3] = Liver microsomal stability, human; assay type: in vitro ADME; conditions: liver microsomes
Outline: (§2)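 Test compound at 1 µM was incubated for 30 min with liver microsomes at 1 mg/ml (human, rat or mouse). Result is percent of parent compound remaining.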

[4] = test system: S. typhimurium bacterial strains TA98, TA100, TA1535, TA1537; test: Non-GLP screening; assay type: cell-based, Salmonella typhimurium; conditions: 5–100 µM, with and without Aroclor-induced rat liver S9
Outline: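 Non-GLP mini-Ames screen using S. typhimurium TA98, TA100, TA1535 and TA1537, with and without Aroclor-induced rat liver S9. Test article was applied at 5–100 µM. Read-out was bacterial growth from reversion of the histidine mutation.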

[5] = Liver microsomal stability, rat; assay type: in vitro ADME; conditions: liver microsomes
Outline: as §2

[6] = GLP 28-d IND-enabling safety/toxicology study of compound 1 in rats; assay type: in vivo, rat; conditions: data not shown
[7] = MDR1-MDCK permeability; assay type: in vitro ADME; conditions: dog
Outline: (§3)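 Transport across MDR1-MDCK cell monolayers. Apparent permeability was measured in the apical-to-basolateral direction (× 10−6 cm/s). Efflux ratio was calculated as Papp B-A / Papp A-B.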

[8] = test system: P-glycoprotein (MDR1); test: MDR1-MDCK permeability; assay type: in vitro ADME; conditions: dog
Outline: as §3

[9] = target: hERG channel (Homo sapiens, UniProt Q12809); test: Patch-Xpress patch-clamp hERG assay in HEK-293 cells; assay type: cell-based
hERG channel, sequence (Q12809 whole entry, canonical isoform): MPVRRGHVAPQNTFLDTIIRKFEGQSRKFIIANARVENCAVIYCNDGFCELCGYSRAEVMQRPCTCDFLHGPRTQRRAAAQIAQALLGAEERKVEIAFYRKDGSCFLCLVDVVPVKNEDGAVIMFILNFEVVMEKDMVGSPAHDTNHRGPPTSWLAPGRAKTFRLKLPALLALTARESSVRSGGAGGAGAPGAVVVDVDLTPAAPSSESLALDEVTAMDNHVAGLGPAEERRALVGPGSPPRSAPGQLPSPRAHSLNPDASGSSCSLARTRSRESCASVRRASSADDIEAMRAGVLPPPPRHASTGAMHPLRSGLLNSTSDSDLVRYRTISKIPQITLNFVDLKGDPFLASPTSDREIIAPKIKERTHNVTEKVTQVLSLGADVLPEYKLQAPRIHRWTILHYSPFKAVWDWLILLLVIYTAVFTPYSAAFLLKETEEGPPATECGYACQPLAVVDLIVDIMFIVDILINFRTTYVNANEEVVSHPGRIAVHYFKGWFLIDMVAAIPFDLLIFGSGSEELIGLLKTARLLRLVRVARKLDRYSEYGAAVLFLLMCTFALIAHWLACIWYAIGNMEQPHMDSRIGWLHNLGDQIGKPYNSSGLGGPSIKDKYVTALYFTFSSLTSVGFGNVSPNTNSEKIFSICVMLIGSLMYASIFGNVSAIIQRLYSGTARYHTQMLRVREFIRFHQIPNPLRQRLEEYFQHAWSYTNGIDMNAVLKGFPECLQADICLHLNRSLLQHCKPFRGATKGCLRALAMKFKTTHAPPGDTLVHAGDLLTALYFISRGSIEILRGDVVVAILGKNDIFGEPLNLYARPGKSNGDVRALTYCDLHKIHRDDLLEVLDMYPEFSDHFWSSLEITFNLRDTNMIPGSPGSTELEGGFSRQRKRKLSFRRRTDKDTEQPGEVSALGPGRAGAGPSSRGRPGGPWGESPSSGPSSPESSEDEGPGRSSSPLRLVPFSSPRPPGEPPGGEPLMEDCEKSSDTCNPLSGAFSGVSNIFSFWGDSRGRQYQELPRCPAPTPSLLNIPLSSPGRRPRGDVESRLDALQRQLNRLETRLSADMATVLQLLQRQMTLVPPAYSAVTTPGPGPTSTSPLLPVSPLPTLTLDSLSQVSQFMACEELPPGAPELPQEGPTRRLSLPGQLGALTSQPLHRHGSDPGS

[10] = target: CYP450 2C9 (Homo sapiens, UniProt P11712); test: CYP450 inhibition, recombinant isoform; assay type: in vitro ADME
CYP450 2C9, sequence (P11712 whole entry, canonical isoform): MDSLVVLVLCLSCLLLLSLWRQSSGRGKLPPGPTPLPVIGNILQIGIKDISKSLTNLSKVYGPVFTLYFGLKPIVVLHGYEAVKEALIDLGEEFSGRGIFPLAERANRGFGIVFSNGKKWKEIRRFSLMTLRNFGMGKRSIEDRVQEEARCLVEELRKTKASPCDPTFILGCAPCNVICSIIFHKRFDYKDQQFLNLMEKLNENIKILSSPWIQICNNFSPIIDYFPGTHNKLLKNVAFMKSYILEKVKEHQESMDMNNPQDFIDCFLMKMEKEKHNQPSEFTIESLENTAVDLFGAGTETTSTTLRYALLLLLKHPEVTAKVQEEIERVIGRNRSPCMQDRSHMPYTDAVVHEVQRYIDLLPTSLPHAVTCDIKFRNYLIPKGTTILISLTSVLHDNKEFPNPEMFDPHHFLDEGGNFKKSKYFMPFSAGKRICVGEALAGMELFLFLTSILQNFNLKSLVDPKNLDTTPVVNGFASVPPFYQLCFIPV

[11] = Liver microsomal stability, mouse; assay type: in vitro ADME; conditions: liver microsomes
Outline: as §2

[12] = Kinetic aqueous solubility, PBS pH 7.4; assay type: physicochemical; conditions: PBS buffer, pH 7.4, aqueous buffer, kinetic from dmso stock
Outline: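 Kinetic solubility in PBS at pH 7.4, read by UV/Vis absorbance and reported in micromolar.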

[13] = Kinetic solubility in simulated intestinal fluids; assay type: physicochemical; conditions: for FaSSIF dissolved compound concentration: FaSSIF pH 6.5, UV/Vis absorbance; for FeSSIF dissolved compound concentration: FeSSIF pH 5.8, UV/Vis absorbance
Outline: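 Dissolved test compound concentration in FaSSIF or FeSSIF simulated intestinal fluids, determined by UV/Vis absorbance.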

[14] = target: CYP450 2D6 (Homo sapiens, UniProt P10635); test: CYP450 inhibition, recombinant isoform; assay type: in vitro ADME
CYP450 2D6, sequence (P10635 whole entry, canonical isoform): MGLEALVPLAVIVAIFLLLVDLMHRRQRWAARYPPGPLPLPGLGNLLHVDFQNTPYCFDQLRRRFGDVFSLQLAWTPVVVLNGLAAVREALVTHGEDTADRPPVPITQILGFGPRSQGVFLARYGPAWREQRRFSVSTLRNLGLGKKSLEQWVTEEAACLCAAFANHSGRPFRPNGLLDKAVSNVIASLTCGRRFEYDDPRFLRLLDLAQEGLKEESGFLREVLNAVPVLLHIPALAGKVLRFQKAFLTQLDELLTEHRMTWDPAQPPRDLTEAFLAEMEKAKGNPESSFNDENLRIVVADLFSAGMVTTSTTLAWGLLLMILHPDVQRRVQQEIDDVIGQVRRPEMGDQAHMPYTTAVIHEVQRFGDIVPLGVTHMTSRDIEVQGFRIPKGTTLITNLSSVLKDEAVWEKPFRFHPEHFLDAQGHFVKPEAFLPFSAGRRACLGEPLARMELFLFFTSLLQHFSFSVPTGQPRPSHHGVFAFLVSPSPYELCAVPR
Outline: as §1

[15] = target: CYP450 2C19 (Homo sapiens, UniProt P33261); test: CYP450 inhibition, recombinant isoform; assay type: in vitro ADME
CYP450 2C19, sequence (P33261 whole entry, canonical isoform): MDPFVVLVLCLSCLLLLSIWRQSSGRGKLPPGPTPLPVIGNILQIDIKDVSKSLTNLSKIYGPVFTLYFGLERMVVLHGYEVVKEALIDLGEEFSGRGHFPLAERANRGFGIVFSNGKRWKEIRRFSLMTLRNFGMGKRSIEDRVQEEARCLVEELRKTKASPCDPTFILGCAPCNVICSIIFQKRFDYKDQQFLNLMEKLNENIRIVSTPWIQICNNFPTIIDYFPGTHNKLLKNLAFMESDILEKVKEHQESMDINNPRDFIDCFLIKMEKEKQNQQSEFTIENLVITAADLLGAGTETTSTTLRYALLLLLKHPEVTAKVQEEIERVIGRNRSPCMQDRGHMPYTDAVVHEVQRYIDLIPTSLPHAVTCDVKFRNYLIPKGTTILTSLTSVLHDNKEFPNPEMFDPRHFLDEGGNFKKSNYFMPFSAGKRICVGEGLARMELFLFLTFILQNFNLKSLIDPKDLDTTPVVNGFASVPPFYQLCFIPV
Outline: as §1

[16] = target: CYP450 3A4 (Homo sapiens, UniProt P08684); test: CYP450 inhibition, recombinant isoform; assay type: in vitro ADME
CYP450 3A4, sequence (P08684 whole entry, canonical isoform): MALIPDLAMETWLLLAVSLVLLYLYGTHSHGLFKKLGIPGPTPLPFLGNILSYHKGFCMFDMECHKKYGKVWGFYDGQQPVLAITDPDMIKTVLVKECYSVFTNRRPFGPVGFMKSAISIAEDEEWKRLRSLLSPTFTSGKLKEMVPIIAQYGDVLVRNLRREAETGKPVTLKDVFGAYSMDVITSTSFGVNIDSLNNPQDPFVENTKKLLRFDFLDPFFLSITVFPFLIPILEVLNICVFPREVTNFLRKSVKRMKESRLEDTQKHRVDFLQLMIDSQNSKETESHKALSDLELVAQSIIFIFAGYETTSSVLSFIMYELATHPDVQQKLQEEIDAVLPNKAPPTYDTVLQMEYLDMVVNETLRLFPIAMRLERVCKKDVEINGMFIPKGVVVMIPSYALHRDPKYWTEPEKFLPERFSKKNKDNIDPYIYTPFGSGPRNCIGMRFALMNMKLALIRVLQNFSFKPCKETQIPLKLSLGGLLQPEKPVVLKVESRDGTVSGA
Outline: as §1

[17] = GLP 28-d IND-enabling safety/toxicology study of compound 1 in NHPs; assay type: in vivo, NHP; conditions: data not shown
[18] = test system: S. typhimurium strains TA1535, TA1537, TA98, TA100 and E. coli strain WP2 (uvrA); test: GLP Salmonella–Escherichia coli/microsome plate incorporation; assay type: cell-based, Salmonella typhimurium; conditions: S. typhimurium TA98 and TA100, only with Aroclor-induced rat liver S9; data not shown
Outline: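 GLP plate-incorporation mutagenicity test using S. typhimurium TA1535, TA1537, TA98 and TA100 and E. coli WP2 (uvrA). Each strain was run with and without a metabolic activation mix of Aroclor 1254–induced rat liver microsomes (S9). Read-out is revertant bacterial growth.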

[19] = Plasma protein binding, equilibrium dialysis; assay type: in vitro ADME; conditions: human
Outline: (§4)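 Equilibrium dialysis of test compound in human, rat or mouse plasma against buffer across a semipermeable membrane. Compound concentrations in both compartments were measured by LC/MS, and percent bound was derived from them.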

[20] = Plasma protein binding, equilibrium dialysis; assay type: in vitro ADME; conditions: mouse
Outline: as §4

[21] = Plasma protein binding, equilibrium dialysis; assay type: in vitro ADME; conditions: rat
Outline: as §4

[22] = test system: plasma Aβ42; conditions: human, 250 mg, SAD study; ref Yu et al., 2014; cited from earlier work
[23] = test system: CSF Aβ42; conditions: human, ref Ahn et al., 2020, cited from earlier work; for CSF Aβ42 levels lowered: MAD study
[24] = test system: γ-secretase; conditions: ref Green et al., 2009; cited from earlier work
[25] = ref Green et al., 2009; cited from earlier work
[26] = CYP450 IC50 3A4 (m), probe substrate midazolam

CNc1nc(Nc2ccc(-n3cnc(C)n3)c(OC)c2)nc2c1CC[C@H]2c1ccc(F)cc1 [BMS-932481]
maximal lowering of CSF Aβ40 levels ([1]; 2-wk MAD study): 74%
maximal lowering of CSF Aβ42 levels ([1]; 2-wk MAD study): 77%
stage 3 elevations in alanine amino transferase [1]: two of six subjects

COc1nc(-c2cc(C)c(N[C@@H](C)c3ccc(F)cc3)nn2)ccc1-n1cnc(C)c1 [Compound 1, (S)-N-(1-(4-fluorophenyl)ethyl)-6-(6-methoxy-5-(4-methyl-1H-imidazol-1-yl)pyridin-2-yl)-4-methylpyridazin-3-amine]
IC50 [2]: 37 µM
remaining at 0.5 h, 1 µM [3]: 78%
Ames [4]: Positive
remaining at 0.5 h, 1 µM [5]: 84%
finding in GLP 28-d IND-enabling study in rat [6]: potentially mutagenic metabolite(s)
Papp A→B [7]: 37.2 ×10⁻⁶ cm/s
efflux ratio [8]: 0.9
IC50 [9]: 6.2 µM
IC50 [10]: 1.3 µM
remaining at 0.5 h, 1 µM [11]: 76%
solubility kinetic [12]: 6.6 µM (≈ 2.76 µg/mL)
FaSSIF dissolved compound concentration [13]: >100/ >100
FeSSIF dissolved compound concentration [13]: >100/ >100
IC50 [14]: 4.7 µM
IC50 [15]: 6.9 µM
IC50 [16]: 8.9 µM
IC50 [16, 26]: 14 µM
finding in GLP 28-d IND-enabling study in NHPs [17]: evidence of corrected QT interval prolongation
Ames assay results [18]: highly variable
fraction unbound [19]: 0.004
fraction unbound [20]: 0.002
fraction unbound [21]: 0.001

COc1nc(-c2cc(C)c(N[C@@H](C)c3c(F)cc(F)cc3F)nn2)ccc1-n1cnc(C)c1 [Compound 3, (S)-6-(6-methoxy-5-(4-methyl-1H-imidazol-1-yl)pyridin-2-yl)-4-methyl-N-(1-(2,4,6-trifluorophenyl)ethyl)pyridazin-3-amine]
IC50 [2]: 3.6 µM
remaining at 0.5 h, 1 µM [3]: 100%
Ames [4]: Negative
remaining at 0.5 h, 1 µM [5]: 100%
Papp A→B [7]: 30.2 ×10⁻⁶ cm/s
efflux ratio [8]: 1.1
IC50 [9]: 3.1 µM
safety margin between Aβ42 IC50 and hERG IC20 [9]: > 100 fold
IC20 ([9]; human, HEK-293 cells expressing hERG): 1 µM
CYP450 2C9 IC50 relative to Aβ42 IC50 [10]: over 200 fold
IC50 [10]: 1.3 µM
remaining at 0.5 h, 1 µM [11]: 100%
solubility kinetic [12]: < 1.3 µM
FaSSIF dissolved compound concentration [13]: 79
FeSSIF dissolved compound concentration [13]: 82
IC50 [14]: 20 µM
IC50 [15]: 13 µM
IC50 [16]: 17 µM
IC50 [16, 26]: 19 µM
fraction unbound [19]: 0.003
fraction unbound [20]: 0.003
fraction unbound [21]: 0.003

COc1nc(/C=C/c2nc3n(n2)CCC[C@H]3c2ccccc2C(F)(F)F)ccc1-n1cnc(C)c1 [E2212]
maximal lowering of plasma Aβ42 levels (AUC0–24 h) [22]: 44.1%

Cc1cn(-c2ccc3n(c2=O)CCN([C@@H](C)[C@@H]2CC[C@H](c4cc(F)c(Cl)cc4C(F)(F)F)O2)C3=O)cn1 [PF-06648671]
CSF Aβ42 levels lowered ([23]; 100 mg): 44%
CSF Aβ42 levels lowered ([23]; 200 mg): 59%
CSF Aβ42 levels lowered ([23]; 360 mg): 65%
safety profile ([23]; up to 360 mg qd for 14 d): good safety profile

C[C@@H](C(=O)O)c1ccc(-c2ccccc2)c(F)c1 [R-flurbiprofen]
in vitro GSM activity [24]: weak
efficacy in phase 3 human trials [25]: did not show efficacy
